Tests used:
[1] = target: Protease (Human immunodeficiency virus 1) (UniProt Q9YQ12); test: Inhibition of recombinant HIV1 protease at 10 uM by HPLC method
How it was run: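 Recombinant HIV-1 protease with HIV-1 Protease Substrate III in 50 mM sodium acetate pH 4.9, 200 mM NaCl, 5 mM DTT, 10% glycerol; inhibitors added from DMSO (5% v/v final). Enzyme addition starts the reaction, run 3.5 min at 37 °C, then quenched with 10% TFA. Substrate conversion is read by reverse-phase C18 HPLC (5–50% acetonitrile, 0.1% TFA), against inhibitor-free 5% DMSO baseline.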

[2] = system: Human immunodeficiency virus 1; test: Antiviral activity against HIV1 assessed as inhibition of viral infection at 10 uM by cell-based assay; type: functional
[3] = system: Human immunodeficiency virus 1; test: Antiviral activity against HIV1 assessed as inhibition of viral infection by cell-based assay; type: functional, organism-based

Sequence of Protease (Human immunodeficiency virus 1) (Q9YQ12 as listed by the source): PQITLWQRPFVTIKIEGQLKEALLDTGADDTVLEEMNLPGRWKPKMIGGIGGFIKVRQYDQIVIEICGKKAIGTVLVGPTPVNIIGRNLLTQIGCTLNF

Compound	inhibition [1]	inhibition at 10 µM [2]	IC50 [3]
O=C(N[C@H](CO)c1ccccc1)[C@@H](CSC[C@@H](Cc1ccccc1)C(=O)N[C@H](CO)c1ccccc1)Cc1ccccc1	41%	1.4%	–
O=C(N[C@@H](CO)c1ccccc1)[C@@H](CSC[C@@H](Cc1ccccc1)C(=O)N[C@@H](CO)c1ccccc1)Cc1ccccc1	51%	15.4%	–
O=C(N[C@H](CO)c1ccccc1)[C@@H](Cc1ccccc1)C[S+]([O-])C[C@H](Cc1ccccc1)C(=O)N[C@H](CO)c1ccccc1	50%	2.5%	–
CNC(=O)[C@H](NC(=O)[C@@H](Cc1ccccc1)C[S+]([O-])C[C@H](Cc1ccccc1)C(=O)N[C@@H](C(=O)NC)C(C)C)C(C)C	90%	2.1%	–
CNC(=O)[C@@H](NC(=O)[C@@H](CSC[C@@H](Cc1ccccc1)C(=O)N[C@H](C(=O)NC)C(C)C)Cc1ccccc1)C(C)C	87%	12.6%	–
N=[S+]([O-])(C[C@H](Cc1ccccc1)C(=O)N[C@H](CO)c1ccccc1)C[C@H](Cc1ccccc1)C(=O)N[C@H](CO)c1ccccc1	54%	0%	–
CNC(=O)[C@H](NC(=O)[C@@H](Cc1ccccc1)C[S+](=N)([O-])C[C@H](Cc1ccccc1)C(=O)N[C@@H](C(=O)NC)C(C)C)C(C)C	99%	5.5%	–
N=[S+]([O-])(C[C@H](Cc1ccccc1)C(=O)N[C@@H](CO)c1ccccc1)C[C@H](Cc1ccccc1)C(=O)N[C@@H](CO)c1ccccc1	87%	0%	–
CN=[S+]([O-])(C[C@H](Cc1ccccc1)C(=O)N[C@@H]1c2ccccc2C[C@@H]1O)C[C@H](Cc1ccccc1)C(=O)N[C@@H]1c2ccccc2C[C@@H]1O	–	–	> 10 µM
O=C(N[C@@H](CO)c1ccccc1)[C@@H](Cc1ccccc1)C[S+]([O-])C[C@H](Cc1ccccc1)C(=O)N[C@@H](CO)c1ccccc1	47%	0%	–

Source: ChEMBL document CHEMBL1157558, “Design, asymmetric synthesis, and evaluation of pseudosymmetric sulfoximine inhibitors against HIV-1 protease” (Bioorg Med Chem, 2010)
